Measured values as given in PubChem BioAssay AID624466 (The Scripps Research Institute Molecular Screening Center, 2012).
Hit rate of the full screen: of about 360,000 compounds, about 5,400 (1.5%) were called active. What follows is part of a selection rich in actives, with near analogues and random picks from the rest. A number with no mark means an inactive call.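 The calls were made as follows: active = inhibition above a per-plate cutoff, the mean inhibition of test compounds on that plate plus 3 SD (cut at about 49% in these data); inactive = the rest.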

biological target: Trace amine-associated receptor 1 (Homo sapiens) (UniProt Q96RJ0); test: human TAAR1 antagonists, primary screen, Fluo-8 calcium fluorescence, CHO RD-HGA16 cells (AID 624466); settings: CHO RD-HGA16 TAAR1, Fluo-8 calcium fluorescence, antagonist; at 3 µM; hits give high values;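 also: 0% = DMSO plus EC80 beta-PEA response and 100% = DMSO alone without agonist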
Outline: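 Test system: CHO RD-HGA16 cells bearing hTAAR1 | Reagent: β-PEA, EC80 | Compound dosing: 3 µM, single point | Schedule: Dye loading 75 min at 37 °C, then 30 min room temperature | Signal: Calcium fluorescence with Fluo-8 | Evaluation: Percent inhibition of PEA-evoked calcium signal, max/basal emission ratio | Control set: DMSO-only wells and EC80 β-PEA-stimulated wells | Repeats: Singlicate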

Trace amine-associated receptor 1 (Homo sapiens), sequence (Q96RJ0 whole entry, looked up): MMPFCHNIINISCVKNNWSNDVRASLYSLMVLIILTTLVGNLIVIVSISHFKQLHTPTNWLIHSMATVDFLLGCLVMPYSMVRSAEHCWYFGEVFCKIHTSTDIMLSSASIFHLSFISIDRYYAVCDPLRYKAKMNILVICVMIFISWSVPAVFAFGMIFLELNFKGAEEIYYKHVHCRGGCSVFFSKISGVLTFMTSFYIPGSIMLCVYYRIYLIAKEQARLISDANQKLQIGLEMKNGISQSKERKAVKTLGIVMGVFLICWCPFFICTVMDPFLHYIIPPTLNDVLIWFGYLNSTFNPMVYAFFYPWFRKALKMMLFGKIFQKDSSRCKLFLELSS

Row | Structure (SMILES) | inhibition
1 | CCCCC[C@H](C)N1C[C@@H](COCc2ccccc2)Oc2cc(N3CCC[C@@H]3CO)ccc2S1(=O)=O | -12.8%
2 | COc1ccc(NC(=O)CNc2cc(S(=O)(=O)N3CCOCC3)ccc2N2CCOCC2)c(OC)c1 | 14.2%
3 | COC(=O)c1cc2c(c3c4ccccc4n(S(=O)(=O)c4cccc(C)c4)c13)C(=O)N(Cc1ccccc1)C2 | -30.3%
4 | COC(=O)c1ccc(CN2C(=O)[C@]3(OCCC=C[C@H]3C)c3c(Br)cccc32)cc1 | -17.5%
5 | COc1ccccc1C(=O)N1O[C@]23C=C[C@]14C[C@@H](O)CC[C@]4(C)C2CC[C@]1(C)[C@@H]([C@H](C)/C=C/[C@H](C)C(C)C)CC[C@H]13 (some centres not stated) | 2.31%
6 | CC(=O)C1=C(C)N(Cc2ccc(Cl)cc2)C(=S)NC1c1ccc(F)cc1 (configuration not stated) | 28.2%
7 | O=C(NCCN1CCOCC1)c1ccccc1N1C(=O)[C@@H]2Cc3c([nH]c4ccccc34)C(c3cccc(Cl)c3)N2C1=O (some centres not stated) | 68.8% (active)
8 | O=C(NCCc1ccc(Cl)cc1)C1CCCN1C(=O)NCc1ccccc1 (configuration not stated) | -9.56%
9 | Cc1ccc(S(=O)(=O)N2CC3C(=O)C[C@@H](c4ccccc4Cl)N(S(=O)(=O)c4ccc(C)cc4)C3CC2c2ccccc2)cc1 (some centres not stated) | 2.68%
10 | Cc1cc(OC(=O)NCCc2ccc(F)cc2)ccc1F | -10.5%
11 | CC(C)C[C@@H](COCc1ccc(Cl)cc1)N1CCN(C(=O)c2ccc(Cl)cc2Cl)CCC1=O | 15.1%
12 | CC(=O)OCCN(CCCn1c(-c2ccncc2)nc2ccccc21)c1nc(-c2ccc(C)cc2)cs1 | 53.5% (active)
13 | C=CCN=C1NC(c2ccccc2)C(C(=O)OC)=C(C)N1Cc1ccc(C(F)(F)F)cc1 (configuration not stated) | 31.4%
14 | C[C@H](CO)N1C[C@H](C)[C@H](CN(C)C(=O)Nc2ccc(C(F)(F)F)cc2)Oc2c(NC(=O)c3ccncc3)cccc2C1=O | 3.31%
15 | Nc1nc2c(Br)ccc(Br)c2cc1C(=O)NCCc1ccccc1 | -14%
16 | C=CCC[C@@H](Cc1ccc(F)cc1)C(=O)OC[C@H](Cc1c[nH]c2ccccc12)NC(=O)[C@@H](CC=C)CC(=O)N(CCO)Cc1ccccc1 | 38.4%
17 | NNC(=O)CNC(c1ccccc1)c1cc(Cl)ccc1NC(=O)c1ccccc1 (configuration not stated) | 80% (active)
18 | Cc1ccc(S(=O)(=O)CC(=O)NC(C)c2ccccc2)cc1 (configuration not stated) | -14.5%
19 | Cc1ccc(-c2cc(C(=O)NN)n[nH]2)o1 | 2.39%
20 | C/C(=N\N1CCN(Cc2ccc(C)cc2)CC1)c1ccco1 | -4.82%
21 | CC(=O)Nc1ccc(N2CCOCC2)c(C(=O)Nc2cccc(C)c2)c1 | -5.97%
22 | CCCCC(O)C1=C[N+](=O)CC=C1 (configuration not stated) | 0.52%
23 | COc1ccc(C(C(=O)NCc2ccccc2)n2c(=O)c(-c3ccccc3)nc3ccccc32)cc1 (configuration not stated) | -24.7%
24 | O=C(CCCCCn1c(=S)[nH]c2cc3c(cc2c1=O)OCO3)N1CCN(c2ccc(F)cc2)CC1 | 11.1%
25 | O=C(NNc1c2ccccc2nc2ccccc12)c1cc2ccccc2cc1O | 65.3% (active)
26 | CN(C)c1ccc(/C=C2\NC(=S)N(Cc3ccccc3)C2=O)cc1 | 74.3% (active)

Row | Structure (SMILES) | inhibition
27 | CC(C)(O)C1=C[N+](=O)CC=C1 | 2.41%
28 | CCOC(=O)C1=C(c2ccccc2)O/C(=C(/C(=O)OC)C(F)(F)F)S1 | -4.35%
29 | C=CCC[C@H](Cc1ccc(F)cc1)C(=O)OC[C@@H](NC(=O)[C@@H](CC=C)CC(=O)N[C@H](CO)Cc1ccccc1)C(C)(C)C | 37.2%
30 | COC(=O)c1ccc2nc(-c3ccccc3)c(Cc3ccc(OC)cc3C)n2c1 | 3.43%
31 | CCC(c1nnnn1Cc1ccco1)N(CCc1ccccc1)Cc1cc2cccc(C)c2[nH]c1=O (configuration not stated) | -1.4%
32 | CC(=O)C1=CCC(c2ccccc2)N(S(=O)(=O)c2ccc(C)cc2)C1 (configuration not stated) | -17.1%
33 | C=CCC[C@@H](CCCCC)OC(=O)/C=C/[C@@H](O)[C@H](O)C[C@H](O)CC=C | -5.68%
34 | Nc1ncnc2c1ncn2[C@@H]1O[C@H](C(=O)N[C@@H](CCc2ccccc2)C(=O)N2CCCN(Cc3cccs3)CC2)[C@@H](O)[C@H]1O | 3.27%
35 | O=S(=O)(NCC1CCCO1)c1cnc(Cl)c(Cl)c1 (configuration not stated) | 12.4%
36 | Cn1cccc1C(=O)NNC(=O)COc1ccc(Br)cc1 | 8.71%
37 | C#CCOc1ccc(/C=C2/C(=O)ON=C2C)cc1OCC | 12.6%
38 | CCN1CCN(C(=O)c2cc3cc4ccc(OC)cc4nc3s2)CC1 | 0.15%
39 | CCCCCc1c(-c2ccc(OC)c(OC)c2)ncn1CCc1ccccc1OC | 73.9% (active)
40 | FC(F)(F)c1cccc(-c2nc3ccccc3n2C(c2ccccc2)c2nc3ccccc3[nH]2)c1 (configuration not stated) | 18.4%
41 | Cc1ccc(C(=O)NCC(=O)OCc2nnc(-c3ccccc3)o2)cc1 | -15.8%
42 | O=C(COC(=O)Cn1cnc2ccccc2c1=O)NCC12CC3CC(CC(C3)C1)C2 | -9.23%
43 | Cc1nnsc1S(=O)(=O)Cc1ccccc1Cl | -3.1%
44 | COc1cc(NC(=O)c2cc(-c3ccc(F)cc3OC(C)C)n[nH]2)cc(OC)c1OC | 47.6%
45 | C[N+](C)(C)CCNC(=O)c1cc[n+](Cc2ccccc2)c(/C=N/O)c1 | 5.47%
46 | O=C(COC(=O)c1c2c(nc3ccccc13)CCCC2)c1ccc(Br)s1 | 49% (active)
47 | CSc1ccc(C#N)cc1NC(=O)c1ccc(Cl)cc1 | -1.99%
48 | CSc1ncc(C(=O)Nc2ccc(C)cc2C)c(C)n1 | -0.22%
49 | Cc1ccc(NC(=O)COC(=O)C2CC2)cc1S(=O)(=O)N1CCOCC1 | -10.1%
50 | O=C(NCc1ccc2c(c1)OCO2)c1c(-c2ccsc2)sc2ccccc12 | 77.1% (active)
51 | Cc1ccccc1S(=O)(=O)N1[C@@H](c2cccc(Cl)c2)C(C(=O)O)=CC[C@H]1c1ccc(Cl)cc1 | 50.1% (active)
52 | O=C1c2ccccc2C(=O)N1CCC#Cc1ccc2cc(C3(O)CCCCC3)oc(=O)c2c1 | 75.1% (active)
